Compounds with a hit are over-represented: about 1.7% of the library has one in this group of screens.
Neddyl block – blocks human cullin neddylation; P61081+Q13564; inhibition, % at 25 µM; hit rate 0.58% among 360,000; TR-FRET cullin neddylation, biochemical; in the data active = inhibition above about 36%
Target sequence (P61081 whole entry, looked up): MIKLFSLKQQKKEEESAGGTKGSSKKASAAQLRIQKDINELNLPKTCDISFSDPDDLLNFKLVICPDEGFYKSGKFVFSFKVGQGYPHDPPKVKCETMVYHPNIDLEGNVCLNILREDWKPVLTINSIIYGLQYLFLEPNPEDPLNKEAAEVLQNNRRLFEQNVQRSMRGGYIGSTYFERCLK
Target sequence (Q13564 whole entry, looked up): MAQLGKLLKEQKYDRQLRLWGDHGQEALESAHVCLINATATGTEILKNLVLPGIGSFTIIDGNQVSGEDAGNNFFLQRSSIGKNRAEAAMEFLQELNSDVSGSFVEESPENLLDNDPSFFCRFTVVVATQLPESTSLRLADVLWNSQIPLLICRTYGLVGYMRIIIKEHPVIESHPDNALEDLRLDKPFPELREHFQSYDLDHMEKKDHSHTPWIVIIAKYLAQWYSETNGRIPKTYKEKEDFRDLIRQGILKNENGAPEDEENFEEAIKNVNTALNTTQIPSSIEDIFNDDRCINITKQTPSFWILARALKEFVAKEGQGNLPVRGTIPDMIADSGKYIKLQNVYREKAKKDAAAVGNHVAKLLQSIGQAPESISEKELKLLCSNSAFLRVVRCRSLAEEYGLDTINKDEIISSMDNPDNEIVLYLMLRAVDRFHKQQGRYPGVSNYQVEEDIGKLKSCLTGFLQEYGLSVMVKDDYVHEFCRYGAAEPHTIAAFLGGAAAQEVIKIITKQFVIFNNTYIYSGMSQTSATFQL
DSG3 Ab inh – blocks pemphigus antibody binding to human desmoglein-3; P32926; DSG3-coupled beads, scFv-anti-DSG3-GFP binding, flow cytometry; stronger effect = lower value; binding (percent of control), % at 10 µM; hit rate 0.48% among 310,000;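 active = binding more than 3 SD below its plate's average and above zero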
Arrestin-AP2 inh – inhibitors of human beta-arrestin and AP2 interaction | FITC-arrestin peptide / GST-AP2 beads, flow cytometry; AP2 beta2 appendage carries R879A mutation | inhibition, % at 10 µM | hit rate 0.31% among 340,000 | AID 504490;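 active = inhibition above a set limit, near 3 SD of compounds lacking own fluorescence, cut at about 54% in these data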;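 also: plate controls were DMSO wells for no effect and 5 µM unlabelled arrestin peptide for full effect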
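test system = AP2 appendage R879A on GSH beads | buffer or medium = PBS plus Tween 20 (0.05%) and BSA (0.1%) | incubation = 12 min plus 1 h, RT | detection = bead flow cytometry, FITC channel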
Efflux pump inh – inhibitors of Candida antifungal efflux pumps expressed in yeast; S. cerevisiae Candida pump triplex, Nile Red efflux; inhibition, % at 10 µM; hit rate 0.44% among 330,000;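 active = plate passing quality check with inhibition over a set limit, or well fluorescence over plate mean plus 4 SD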;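 also: Nile Red retained in pooled yeast measured as flow cytometry median fluorescence; 0% = buffer negative control and 100% = Enniatin B positive control; higher means more Nile Red kept so more efflux inhibition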
Numbers without * were called inactive; i = inactive; . = not tested or not shown.

SMILES	Neddyl block	DSG3 Ab inh	Arrestin-AP2 inh	Efflux pump inh
CSCCC(NC(=O)c1ccccc1Br)C(=O)NCC1CCCCC1 (centres undefined)	-10.5	105.9*	19.9	-0.1
CN1C(N)=NC(=O)/C1=C\c1ccc(Br)cc1	-22.8	96.6	-9.2	-0.6
O=C(O)c1ccccc1/C=N/NC(=O)c1cc(-c2ccco2)nc2ccccc12	49.0*	96.6	-9.7	0.0
NSc1nc(N)c2nc(-c3ccccc3)c(-c3ccccc3)nc2n1	31.7	67.4*	-7.8	0.1
C=CC(=O)Nc1cccc(Oc2ccnc(Nc3ccc(N4CCN(C)CC4)cc3)n2)c1	-24.1	108.4	-4.7	.
COc1ccc(C2=NS(=O)(=O)N(C)C(C(=O)NCc3ccc4c(c3)OCO4)=C2)cc1OC	-11.6	62.8*	-2.0	0.0
COc1ccc(CC(=O)Nc2cccc(C(=O)NN3C(=O)c4ccccc4C3=O)c2C)cc1	-7.2	14.4*	4.2	0.1
CCCN1c2cccc3cccc(c23)S1(=O)=O	47.9*	99.0	2.4	0.1
COc1ccc(-c2nc(C#N)c(NCc3cccnc3)o2)cc1OC	41.8*	100.3	11.7	0.0
COc1ccc2c(c1)c(=O)oc1c(C)c(OC(C)C(=O)N[C@@H](Cc3c[nH]c4ccc(O)cc34)C(=O)O)ccc12 (some centres undefined)	46.6*	100.2	5.4	0.1
CCOC(=O)CN1N=C(c2ccc(Cl)cc2)CCC1=O	1.3	66.5*	2.1	0.1
CNC(=O)CN(C)S(=O)(=O)c1ccc(F)cc1	-4.8	79.3*	-6.4	-0.1
CN1C(=O)[C@@H]2[C@@H]3C[C@@H]([C@H]4ON=C(c5ccc(Cl)cc5Cl)[C@@H]34)[C@@H]2C1=O	-1.4	100.4	6.5	-0.1
O=c1cc(-c2ccccc2)oc2ccc(O)cc12	0.4	96.6	36.7	-0.1
O=C(CCC(=O)OCC(=O)c1ccccc1)Nc1cccc2cccnc12	7.4	8.4*	6.8	0.1
COc1ccc(CNC(=O)C(OC(=O)c2ccco2)c2ccccc2)cc1 (centres undefined)	-0.8	.	5.4	-0.1
CCOC(=O)c1c(-c2ccc(C)cc2)csc1NC(=O)c1ccc(N2C(=O)CCC2=O)cc1	13.2	98.4	37.8	-0.1
COc1cc(N/N=C/c2ccccc2O)ncn1	7.0	109.1	7.8	-0.1
COc1ccc(Cl)cc1N(CC(=O)N1CCC(C)CC1)S(C)(=O)=O	-4.1	80.9*	14.5	0.0
CCc1ccc(N(C(=O)CCC(=O)Nc2cc(C)on2)C(C(=O)NC(C)(C)C)c2ccc(OC)cc2)cc1 (centres undefined)	7.7	120.4	-5.3	0.1
CCNC(=S)Nc1ccc(C)c(S(=O)(=O)Nc2ccccc2OC)c1	-2.8	97.4	36.0	0.2
COc1ccc(CNC(=O)c2c(O)c3cc(OC)c(OC)cc3[nH]c2=O)cc1OC	-115.8	78.9*	-14.6	0.1
Cc1nc(Nc2ccccc2)sc1C(=O)c1ccccc1	-144.9	80.2*	22.8	0.0
CN(C)c1ccc(/C=N/NC(=O)c2ccc3c(c2)OCCO3)cc1	60.7*	108.2	-6.3	1.3
C[C@H]1C[C@H]2[C@@H]3CCC4=CC(=O)C=C[C@]4(C)[C@@]3(Cl)[C@@H](O)C[C@]2(C)[C@@]1(O)C(=O)CO	10.9	-13.1*	1.8	0.0
SMILES	Neddyl block	DSG3 Ab inh	Arrestin-AP2 inh	Efflux pump inh
Cc1c(/C=N\NC(=O)C2COc3ccccc3O2)c2ccccc2n1C (centres undefined)	8.7	104.6	.	0.0
COc1cccc(/C(C)=N/Nc2ccc(S(=O)(=O)N3CCCCC3)cn2)c1	4.5	90.5	-5.5	0.1
Nc1c(-c2ccccc2)cnc2cc(-c3ccccc3)nn12	11.3	79.6*	-6.0	.
CN(c1ccc(C(=O)NC2CC3CCC2C3)cc1)S(C)(=O)=O (centres undefined)	-2.1	6.6*	12.1	0.0
Cc1ccc(C)c(N2CCN(S(=O)(=O)c3c(C)noc3/C=C/N(C)C)CC2)c1	-3.2	96.0	0.3	0.8*
CCCCN(C(=O)Cc1ccc2c(c1)OCCO2)c1c(N)n(CC(C)C)c(=O)[nH]c1=O	9.8	98.1	37.2	.
CCCCOC(=O)CSc1nc(N)c(C#N)c(-c2ccc(OC)cc2)c1C#N	-353.6	-28.5*	-8.0	0.0
CC(C)[C@@H]1C=C(C(=O)O)O[C@H](OCCCCO)C1	-1.3	108.5	5.5	.
CCC1(c2ccc(C)cc2)NC(=O)N(C(C)C(=O)Nc2ccc(N3CCOCC3)cc2)C1=O (centres undefined)	0.2	99.0	24.2	0.2
Cc1ccc(CN2C(=O)CCC2C(=O)NC(C)C)cc1 (centres undefined)	-3.2	94.8	29.1	0.0
Nc1ccc2nc(CCCCCCc3nc4ccc(N)cc4[nH]3)[nH]c2c1	10.1	65.0*	6.5	-0.1
Cc1c(O)ccc2c(-c3ccccc3)cc(=O)oc12	.	99.0	5.1	0.0
Cc1cccc(NC(=O)[C@H](Cc2ccccc2)NC(=O)OCc2ccccc2)c1	-5.2	-3.4*	-16.4	-0.2
O=C1CS/C(=N/N=C/c2ccncc2)N1	-9.4	80.9*	-5.7	-0.2
O=c1[nH]cnc2sc3c(c12)CN(Cc1ccccc1)CC3	.	139.4	7.2	0.1
N#C/C(=C(/O)CN1CCN(c2ccccc2F)CC1)c1nc(-c2ccc(Cl)cc2)cs1	-13.4	60.4*	-1.2	-0.3
CCN(CC)c1ccc(/C=N/NC(=O)c2ccc3c(c2)OCCO3)cc1	.	101.1	-3.2	.
CCOC(=O)c1c[nH]n2c(=S)ncnc12	8.2	101.3	.	.
O=Cc1ccc(O)cc1O	1.9	98.8	0.6	0.0
CCN(CC(=O)Nc1ccc(Br)cc1)CC(=O)Nc1cc(C)on1	0.4	66.1*	42.2	.
CSC1=NC=C(C#N)C2=NC(c3c(Cl)cccc3Cl)NN12 (centres undefined)	-34.6	.	.	.
Cc1ccccc1CC1(CO)CCCN(C(=O)c2ccc3ncccc3c2)C1 (centres undefined)	-7.7	98.1	-27.9	0.0
COc1ccc2nc(NC(=O)CSc3nc4cccnc4n3C)sc2c1	-17.1	83.6*	4.8	0.0
CCN(CC)CCOC(=O)c1ccccc1Br	-13.2	109.2	2.4	0.0
COc1ccc(/C=C2\CCCC3C2=NN(C(=O)CSc2n[nH]c(N)n2)C3c2ccc(OC)cc2)cc1 (centres undefined)	45.6*	105.0	3.8	0.1
SMILES	Neddyl block	DSG3 Ab inh	Arrestin-AP2 inh	Efflux pump inh
O=C(c1cc2ccccc2oc1=O)N(c1ccc(Cl)cc1)C1C=CS(=O)(=O)C1 (centres undefined)	6.8	99.1	-8.9	0.2
COc1cccc(/C=N/NC(=S)NCCc2ccccc2)c1OC	10.9	70.4*	-1.7	0.0
Cc1ccc(N=c2oc3cc(O)ccc3cc2C(N)=O)cc1	48.0*	.	1.4	-0.4
Brc1ccc(CNc2ccc3ncccc3c2)cc1	47.9*	118.0	0.8	0.1
Cc1cc(C)c(C)c(S(=O)(=O)N2CCC(C(=O)Nc3ccccc3N3CCOCC3)CC2)c1C	-2.8	1.0*	24.3	-0.1
Cc1ccc(N2C(=O)CCC2=O)c(C)c1	-3.0	109.2	-1.4	-0.1

Assay outcomes (PubChem)
